According to ChEMBL document CHEMBL4831507, “Development of FABP4/5 inhibitors with potential therapeutic effect on type 2 Diabetes Mellitus” (Eur J Med Chem, 2021):
Activity calls are given as the source filed them. The rule behind the calls is not given here.

How the values were obtained:
[1] = target: T1, Fatty acid-binding protein, adipocyte (Homo sapiens, UniProt P15090); assay: Displacement of 1,8-ANS from FABP4 (unknown origin) at 25 uM incubated for 3 mins by fluorescence based analysis relative to control
In short: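 Single-concentration percent inhibition in the 1,8-ANS displacement assay with FABP4. Compound incubated with protein and probe in phosphate buffer for 3 min at room temperature; fluorescence read at ex 370/em 470 nm.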
Target sequence in this assay (P15090 2-132 limits assumed): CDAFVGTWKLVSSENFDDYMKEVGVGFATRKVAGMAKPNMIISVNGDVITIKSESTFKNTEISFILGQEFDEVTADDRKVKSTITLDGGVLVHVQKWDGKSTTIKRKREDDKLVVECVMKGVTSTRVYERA

[2] = target: T1, Fatty acid-binding protein, adipocyte; assay: Displacement of 1,8-ANS from FABP4 (unknown origin) incubated for 3 mins by fluorescence based analysis
In short: (§1)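 1,8-ANS displacement using purified recombinant FABP3, FABP4 or FABP5. Compound incubated with protein and 1,8-ANS in phosphate buffer for 3 min at room temperature. Fluorescence read at ex 370/em 470 nm. IC50 by nonlinear regression, mean ± SD of three independent experiments.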
Target sequence in this assay (P15090 whole entry): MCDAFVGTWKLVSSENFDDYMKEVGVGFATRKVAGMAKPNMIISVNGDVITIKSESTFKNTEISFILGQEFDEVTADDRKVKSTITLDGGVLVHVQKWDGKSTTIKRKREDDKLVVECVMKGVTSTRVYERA

[3] = target: T2, Fatty acid-binding protein 5 (Homo sapiens, UniProt Q01469); assay: Displacement of 1,8-ANS from FABP5 (unknown origin) incubated for 3 mins by fluorescence based analysis
[4] = target: Fatty acid-binding protein, heart (Homo sapiens, UniProt P05413); assay: Displacement of 1,8-ANS from FABP3 (unknown origin) incubated for 3 mins by fluorescence based analysis; in short: as §1
[5] = species on record: Homo sapiens; assay: Selectivity ratio of IC50 for FABP3 (unknown origin) to IC50 for FABP4 (unknown origin); in short: as §1
[6] = species on record: Homo sapiens; assay: Selectivity ratio of IC50 for FABP3 (unknown origin) to IC50 for FABP5 (unknown origin); in short: as §1
[7] = Metabolic stability in mouse liver microsomes assessed as half life at 0.1 uM preincubated for 10 mins followed by NADPH addition and measured for 60 mins by LC-MS/MS analysis; format: ADME, Microsome; conditions: time 70 min
In short: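 Mouse liver microsomes 0.33 mg/mL in 0.1 M Tris pH 7.4 with 5 mM MgCl₂, 0.01% DMSO and 0.005% BSA. Compound final […]. Preincubated 10 min at 37 °C; reaction started with 1 mM NADPH. Samples at 0, 7, 17, 30 and 60 min quenched with cold methanol, then analysed by LC-MS/MS.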

[8] = Half life in ICR mouse at 3 mg/kg, po measured for 24 hrs by LC-MS/MS analysis; format: ADME, organism-based; conditions: in vivo
In short: (§2)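 Male ICR mice, 20-25 g, three per group. Oral dose 3 mg/kg in PBS with 5% DMSO and 0.5% HPMC; iv dose 1 mg/kg in DMSO/EtOH/PEG300/NaCl (5/5/40/50). Blood sampled at 0.25, 0.5, 1, 2, 4, 8 and 24 h. Plasma drug measured by LC-MS/MS. Mean ± SEM, n = 3.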

[9] = Half life in ICR mouse at 1 mg/kg, iv measured for 24 hrs by LC-MS/MS analysis; format: ADME, organism-based; conditions: in vivo; in short: as §2
[10] = Cmax in ICR mouse at 3 mg/kg, po and 1 mg/kg, iv measured for 24 hrs by LC-MS/MS analysis; format: ADME, organism-based; parameters: time 24 hrs, dose 3 mg/kg; conditions: in vivo; in short: as §2
[11] = AUC in ICR mouse at 3 mg/kg, po measured for 24 hrs by LC-MS/MS analysis; format: ADME, organism-based; parameters: dose 3 mg/kg, time 24 hrs; conditions: in vivo; in short: as §2
[12] = AUC in ICR mouse at 1 mg/kg, iv measured for 24 hrs by LC-MS/MS analysis; format: ADME, organism-based; parameters: dose 1 mg/kg, time 24 hrs; conditions: in vivo; in short: as §2
[13] = Clearance in ICR mouse at 3 mg/kg, po and 1 mg/kg, iv measured for 24 hrs by LC-MS/MS analysis; format: ADME, organism-based; conditions: in vivo; in short: as §2
[14] = Oral bioavailability in ICR mouse at 3 mg/kg measured for 24 hrs by LC-MS/MS analysis; format: ADME, organism-based; conditions: in vivo; in short: as §2
[15] = system: THP-1; assay: Cytotoxicity against human THP-1 cells assessed as reduction in cell viability at 50 uM incubated for 24 hrs by CCK8 assay; format: cell-based; conditions: thp-1, 24 h
[16] = system: THP-1; assay: Antiinflammatory activity against LPS-induced human THP-1 cells assessed as inhibition of MCP-1 gene expression at 25 uM incubated for 18 hrs followed by LPS-stimulation and measured after 6 hrs by qRT-PCR analysis; format: functional, cell-based; conditions: time 24.0 hrs
In short: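 THP-1 cells (1 per 48-well, 3*10⁵) differentiated with 100 nM PMA for 24 h, then washed with PBS. Compound at […] or 0.1% DMSO for 18 h, then 100 ng/ml LPS for 6 h. RNA extracted with TRIzol. MCP-1 mRNA by RT-qPCR, 2^-ΔΔCT method.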

[17] = Toxicity in C57BL/KsJ-db/db mouse assessed as effect on body weight at 50 mg/kg, po administered for 8 weeks; format: organism-based; conditions: in vivo, 1344 h
In short: (§3)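 Male db/db mice, 6 weeks old, 10 per group, dosed 50 mg/kg by gavage daily for 8 weeks; vehicle 0.5% CMC-Na. Lean littermates received vehicle. Body weight recorded twice weekly; 6-h fasting tail glucose by glucometer weekly. OGTT on day 45: overnight fast, glucose 0.5 g/kg by gavage. ITT on day 51: 6-h fast, insulin 0.85 IU/kg ip. Glucose AUC calculated. Final serum taken after 6-h fast; HDL-C, LDL-C, TG, TCH and FABP4 measured by kits. Liver Akt and p-Akt(Ser473) by western blot.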

[18] = system: Mus musculus; assay: Antidiabetic activity in C57BL/KsJ-db/db mouse assessed as reduction in fasting blood glucose level at 50 mg/kg, po administered for 7 weeks; format: functional; conditions: 1176 h; in short: as §3
[19] = system: Mus musculus; assay: Antidiabetic activity in C57BL/KsJ-db/db mouse assessed as improvement in insulin resistance at 50 mg/kg, po administered for 51 days by insulin tolerance test; format: functional, organism-based; conditions: time 51.0 day; in short: as §3
[20] = system: Mus musculus; assay: In vivo activation of […] signaling in C57BL/KsJ-db/db mouse assessed as increase in Akt phosphorylation at Ser473 in liver at 50 mg/kg, po administered for 8 weeks by western blot analysis; format: functional, organism-based; in short: as §3
[21] = system: Mus musculus; assay: Improvement in lipid homeostasis in C57BL/KsJ-db/db mouse assessed as increase in high density cholesterol level in serum at 50 mg/kg, po administered for 8 weeks; format: functional, organism-based; in short: as §3
[22] = system: Mus musculus; assay: Improvement in lipid homeostasis in C57BL/KsJ-db/db mouse assessed as effect on triglyceride level in serum at 50 mg/kg, po administered for 8 weeks; format: functional, organism-based; in short: as §3
[23] = system: Mus musculus; assay: Reduction in FABP4 level in serum of C57BL/KsJ-db/db mouse at 50 mg/kg, po administered for 8 weeks; format: functional, organism-based; in short: as §3
[24] = system: 3T3-L1; assay: Inhibition of FABP4 secretion in mouse 3T3-L1 cells assessed as reduction in FABP4 level in conditioned medium at 50 uM incubated for 24 hrs by immunoblotting analysis; format: functional, cell-based
In short: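 Mature 3T3-L1 adipocytes starved for 6 h in DMEM with 0.5% BSA, then treated with compound at […] for 24 h. Conditioned medium ultrafiltered; lysate and medium protein measured by BCA. FABP4 immunoblotted with GAPDH, ECL detection, densitometry. Three independent experiments.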

[25] = system: 3T3-L1; assay: Anti-lipolytic activity in mouse 3T3-L1 cells assessed as inhibition of forskolin-stimulated glycerol release at 80 uM preincubated for 24 hrs followed by forskolin stimulation for 1 hr; format: functional, cell-based; conditions: time 25.0 hrs
[26] = target: T1, Fatty acid-binding protein, adipocyte; assay: Binding affinity to FABP4 (unknown origin) by microscale thermophoresis analysis
Target sequence in this assay (P15090 whole entry): as above

[27] = target: T2, Fatty acid-binding protein 5; assay: Binding affinity to FABP5 (unknown origin) by microscale thermophoresis analysis
[28] = system: 3T3-L1; assay: Cytotoxicity against mouse 3T3-L1 cells assessed as reduction in cell viability at 100 uM incubated for 24 hrs by CCK8 assay; format: cell-based; conditions: 3t3-l1, 24 h
[29] = system: Mus musculus; assay: Antidiabetic activity in C57BL/KsJ-db/db mouse assessed as improvement in glucose metabolism at 50 mg/kg, po administered for 45 days by oral glucose tolerance test; format: functional, organism-based; conditions: time 45.0 day; in short: as §3
[30] = system: Mus musculus; assay: Improvement in lipid homeostasis in C57BL/KsJ-db/db mouse assessed as effect on total cholesterol level in serum at 50 mg/kg, po administered for 8 weeks; format: functional, organism-based; in short: as §3

T2 sequence (Q01469 whole entry): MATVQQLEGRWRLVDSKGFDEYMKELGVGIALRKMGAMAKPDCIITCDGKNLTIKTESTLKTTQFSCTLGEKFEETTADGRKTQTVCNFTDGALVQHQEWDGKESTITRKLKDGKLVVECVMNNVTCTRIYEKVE
Fatty acid-binding protein, heart, sequence (P05413 whole entry): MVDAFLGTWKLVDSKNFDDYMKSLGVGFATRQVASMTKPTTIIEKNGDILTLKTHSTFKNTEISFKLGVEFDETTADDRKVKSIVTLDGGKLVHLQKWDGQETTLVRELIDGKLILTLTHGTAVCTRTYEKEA

inhibition [1]: 94%
IC50 [2]: 3.78 µM
IC50 [3]: 5.72 µM
IC50 [4]: 84.4 µM
Ratio IC50 [5]: 22.3
Ratio IC50 [6]: 14.7
half-life at 0.1 µM [7]: 1.47 h
half-life [8]: 6.04 h
half-life [9]: 1.78 h
Cmax [10]: 0.478 µg/mL
AUC at 24 h [11]: 1.74 µg·h/mL
AUC at 24 h [12]: 1.94 µg·h/mL
clearance [13]: 0.514 L/h/kg
bioavailability [14]: 29.9%
Kd [26]: 3.14 µM
Kd [27]: 14.1 µM
Compound: COc1c(-c2ccc(F)cc2C)cc(S(=O)(=O)Nc2ccc(F)c(CC(=O)O)c2)c2ccccc12
Activity [15]: Non-Toxic
Activity [16]: Active
Activity [17]: Non-Toxic
inhibition in vivo at 50 mg/kg [18]: 28.1%
Activity [19]: Active
Activity [20]: Active
Activity [21]: Active
Activity [22]: inactive
inhibition [23]: Active
inhibition [24]: Active
Activity [25]: Active
Activity [28]: Non-Toxic
Activity [29]: Active
Activity [30]: inactive
